Source: ChEMBL document CHEMBL2203243, “Synthesis and biological evaluation of novel benzimidazole derivatives and their binding behavior with bovine serum albumin” (Eur J Med Chem, 2012)
Values after ≈ are worked out from the molar mass of the structure shown.

Tests used:
[1] = system: Micrococcus luteus; assay: Antimicrobial activity against Micrococcus luteus ATCC 4698 by microbroth dilution method; format: functional
Procedure, shortened: (§1)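 Two-fold serial broth microdilution in 96-well microtest plates, run against four Gram-positive strains, five Gram-negative strains and two fungi.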

[2] = system: Staphylococcus aureus; assay: Antimicrobial activity against methicillin-resistant Staphylococcus aureus N315 by microbroth dilution method; format: functional
[3] = system: Bacillus subtilis; assay: Antimicrobial activity against Bacillus subtilis by microbroth dilution method; format: functional; procedure, shortened: as §1
[4] = system: Pseudomonas aeruginosa; assay: Antimicrobial activity against Pseudomonas aeruginosa by microbroth dilution method; format: functional; procedure, shortened: as §1
[5] = system: Candida albicans; assay: Antimicrobial activity against Candida albicans by microbroth dilution method; format: functional; procedure, shortened: as §1
[6] = system: Bacillus; assay: Antimicrobial activity against Bacillus proteus by microbroth dilution method; format: functional; procedure, shortened: as §1
[7] = Lipophilicity, log P of the compound by UV-Vis spectrophotometric method based saturation shake flask assay; format: physicochemical; conditions: octanol/water
Procedure, shortened: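 Log P measured by the traditional saturation shake-flask partition, with compound quantified by UV-vis spectrophotometry.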

[8] = Antimicrobial activity against Eberthella typhosa by microbroth dilution method; format: functional; procedure, shortened: as §1
[9] = system: Candida; assay: Antimicrobial activity against Candida mycoderma by microbroth dilution method; format: functional; procedure, shortened: as §1
[10] = system: Staphylococcus aureus; assay: Antimicrobial activity against Staphylococcus aureus ATCC 25923 by microbroth dilution method; format: functional; procedure, shortened: as §1
[11] = system: Shigella dysenteriae; assay: Antimicrobial activity against Shigella dysenteriae by microbroth dilution method; format: functional
[12] = system: Escherichia coli; assay: Antimicrobial activity against Escherichia coli DH52 by microbroth dilution method; format: functional; procedure, shortened: as §1

| SMILES | MIC [1] | MIC [2] | MIC [3] | MIC [4] | MIC [5] | MIC [6] | logP ([7]; read-out: logP) | MIC [8] | MIC [9] | MIC [10] | MIC [11] | MIC [12] | logP [7] |
| --- | --- | --- | --- | --- | --- | --- | --- | --- | --- | --- | --- | --- | --- |
| ClCc1nc2ccccc2[nH]1 | 512 µg/mL (≈ 3070 µM) | > 512 µg/mL | > 512 µg/mL | > 512 µg/mL | 512 µg/mL (≈ 3070 µM) | > 512 µg/mL | 1.44 | 512 µg/mL (≈ 3070 µM) | > 512 µg/mL | > 512 µg/mL | 512 µg/mL (≈ 3070 µM) | 256 µg/mL (≈ 1540 µM) |  |
| CCCCCCCCCCCCn1c(CNNC(=O)c2sc(C(=O)NNCc3nc4ccccc4n3CCCCCCCCCCCC)c(C)c2C)nc2ccccc21 | > 512 µg/mL | 8 µg/mL (≈ 9.69 µM) | 512 µg/mL (≈ 620 µM) | 128 µg/mL (≈ 155 µM) | 256 µg/mL (≈ 310 µM) | > 512 µg/mL |  | 256 µg/mL (≈ 310 µM) | 64 µg/mL (≈ 77.6 µM) | 128 µg/mL (≈ 155 µM) | 16 µg/mL (≈ 19.4 µM) | 128 µg/mL (≈ 155 µM) | ND(Insoluble) |
| CCCCCCCCCCCCCCCCCCn1c(CNNC(=O)c2sc(C(=O)NNCc3nc4ccccc4n3CCCCCCCCCCCCCCCCCC)c(C)c2C)nc2ccccc21 | > 512 µg/mL | 512 µg/mL (≈ 515 µM) | > 512 µg/mL | 512 µg/mL (≈ 515 µM) | > 512 µg/mL | > 512 µg/mL |  | 64 µg/mL (≈ 64.4 µM) | 256 µg/mL (≈ 258 µM) | 256 µg/mL (≈ 258 µM) | 512 µg/mL (≈ 515 µM) | 512 µg/mL (≈ 515 µM) | ND(Insoluble) |
| Cc1c(C(=O)NNCc2nc3ccccc3n2Cc2ccc(Cl)c(Cl)c2)sc(C(=O)NNCc2nc3ccccc3n2Cc2ccc(Cl)c(Cl)c2)c1C | > 512 µg/mL | > 512 µg/mL | 512 µg/mL (≈ 635 µM) | > 512 µg/mL | > 512 µg/mL | > 512 µg/mL | 7.16 | > 512 µg/mL | > 512 µg/mL | 32 µg/mL (≈ 39.7 µM) | > 512 µg/mL | 512 µg/mL (≈ 635 µM) |  |
| Cc1c(C(=O)NNCc2nc3ccccc3n2Cc2ccc(F)cc2F)sc(C(=O)NNCc2nc3ccccc3n2Cc2ccc(F)cc2F)c1C | 256 µg/mL (≈ 346 µM) | 128 µg/mL (≈ 173 µM) | 256 µg/mL (≈ 346 µM) | 128 µg/mL (≈ 173 µM) | 64 µg/mL (≈ 86.4 µM) | 128 µg/mL (≈ 173 µM) | 4.96 | 128 µg/mL (≈ 173 µM) | 256 µg/mL (≈ 346 µM) | 64 µg/mL (≈ 86.4 µM) | 256 µg/mL (≈ 346 µM) | 128 µg/mL (≈ 173 µM) |  |
| Cc1c(C(=O)NNCc2nc3ccccc3n2Cc2ccc(F)cc2)sc(C(=O)NNCc2nc3ccccc3n2Cc2ccc(F)cc2)c1C | 128 µg/mL (≈ 182 µM) | 128 µg/mL (≈ 182 µM) | 32 µg/mL (≈ 45.4 µM) | 128 µg/mL (≈ 182 µM) | 64 µg/mL (≈ 90.8 µM) | 128 µg/mL (≈ 182 µM) | 5.25 | 128 µg/mL (≈ 182 µM) | 32 µg/mL (≈ 45.4 µM) | 128 µg/mL (≈ 182 µM) | 128 µg/mL (≈ 182 µM) | 32 µg/mL (≈ 45.4 µM) |  |
| Cc1c(C(=O)NNCc2nc3ccccc3n2Cc2ccc(Cl)cc2)sc(C(=O)NNCc2nc3ccccc3n2Cc2ccc(Cl)cc2)c1C | 16 µg/mL (≈ 21.7 µM) | 32 µg/mL (≈ 43.4 µM) | 32 µg/mL (≈ 43.4 µM) | 32 µg/mL (≈ 43.4 µM) | 16 µg/mL (≈ 21.7 µM) | 32 µg/mL (≈ 43.4 µM) | 6.19 | 16 µg/mL (≈ 21.7 µM) | 32 µg/mL (≈ 43.4 µM) | 32 µg/mL (≈ 43.4 µM) | 32 µg/mL (≈ 43.4 µM) | 8 µg/mL (≈ 10.8 µM) |  |
| Cc1c(C(=O)NNCc2nc3ccccc3n2Cc2cccc(Cl)c2)sc(C(=O)NNCc2nc3ccccc3n2Cc2cccc(Cl)c2)c1C | 32 µg/mL (≈ 43.4 µM) | 16 µg/mL (≈ 21.7 µM) | 128 µg/mL (≈ 174 µM) | 128 µg/mL (≈ 174 µM) | 128 µg/mL (≈ 174 µM) | 128 µg/mL (≈ 174 µM) | 6.34 | 256 µg/mL (≈ 347 µM) | 64 µg/mL (≈ 86.8 µM) | 128 µg/mL (≈ 174 µM) | 128 µg/mL (≈ 174 µM) | 32 µg/mL (≈ 43.4 µM) |  |
| Cc1c(C(=O)NNCc2nc3ccccc3n2Cc2ccccc2Cl)sc(C(=O)NNCc2nc3ccccc3n2Cc2ccccc2Cl)c1C | 16 µg/mL (≈ 21.7 µM) | 16 µg/mL (≈ 21.7 µM) | 32 µg/mL (≈ 43.4 µM) | 64 µg/mL (≈ 86.8 µM) | 32 µg/mL (≈ 43.4 µM) | 16 µg/mL (≈ 21.7 µM) | 6.25 | 128 µg/mL (≈ 174 µM) | 128 µg/mL (≈ 174 µM) | 32 µg/mL (≈ 43.4 µM) | 32 µg/mL (≈ 43.4 µM) | 32 µg/mL (≈ 43.4 µM) |  |
| CCCn1c(CNNC(=O)c2sc(C(=O)NNCc3nc4ccccc4n3CCC)c(C)c2C)nc2ccccc21.Cl | 256 µg/mL | 32 µg/mL | 256 µg/mL | 32 µg/mL | 32 µg/mL | 16 µg/mL |  | 4 µg/mL | 128 µg/mL | 256 µg/mL | 128 µg/mL | 256 µg/mL |  |
| CCCCCCCCCCn1c(CNNC(=O)c2sc(C(=O)NNCc3nc4ccccc4n3CCCCCCCCCC)c(C)c2C)nc2ccccc21.Cl | 8 µg/mL | 2 µg/mL | 2 µg/mL | 16 µg/mL | 8 µg/mL | 2 µg/mL |  | 4 µg/mL | 4 µg/mL | 2 µg/mL | 8 µg/mL | 4 µg/mL |  |
